# Columns and labels:
# [1] = molecular target: T1, phosphorylation of PPARγ at S273 (pS273) (Homo sapiens, UniProt P37231); details: ref Choi et al., 2010; cited from earlier work
# T1 sequence (P37231 1-505): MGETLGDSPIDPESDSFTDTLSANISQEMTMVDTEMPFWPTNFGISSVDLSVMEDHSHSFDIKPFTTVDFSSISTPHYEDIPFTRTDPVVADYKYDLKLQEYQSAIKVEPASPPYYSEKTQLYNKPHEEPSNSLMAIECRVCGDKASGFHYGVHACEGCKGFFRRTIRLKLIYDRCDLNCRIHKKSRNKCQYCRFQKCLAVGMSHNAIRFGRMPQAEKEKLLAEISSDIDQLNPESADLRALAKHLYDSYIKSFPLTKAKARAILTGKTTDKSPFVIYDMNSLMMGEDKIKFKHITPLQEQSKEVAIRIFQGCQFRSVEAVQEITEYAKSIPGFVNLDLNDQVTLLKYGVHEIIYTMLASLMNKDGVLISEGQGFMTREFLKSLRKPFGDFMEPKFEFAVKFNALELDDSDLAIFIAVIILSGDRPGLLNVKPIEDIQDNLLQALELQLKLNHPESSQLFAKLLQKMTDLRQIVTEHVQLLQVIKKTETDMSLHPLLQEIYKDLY
# His-PPARγ = molecular target: T2, His-PPARγ (Homo sapiens, UniProt P37231); assay: TR-FRET NR box peptide recruitment assay; type: biochemical; details: FITC-labeled peptides
# T2 sequence (P37231 1-505): T1 sequence (P37231 1-505)
# PPRE = assay: full length PPRE transactivation assay; type: cell-based; details: for EC50 PPRE: full length PPRE assay
# 3T3-L1 cells = assay: Differentiation of 3T3-L1 cells; type: cell-based, Mus musculus; details: for RNA-seq differential gene expression: 3T3-L1 cells, 6 days
# Procedure, shortened: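 Mouse 3T3-L1 embryo fibroblasts grown in DMEM with 10% heat-inactivated FBS, 2mM L-glutamine and 1% penicillin/streptomycin at 37 °C, 5% CO2. Test compound (1μM) added from the first day of differentiation; six days' incubation. Lipid droplets stained with Oil Red. Gene expression by qPCR: SYBR green, ΔΔ-Ct method normalised to Tbp. RNA-seq used stranded (dUTP) cDNA libraries. Mean ± SEM.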
# PPARγ Gal-4 = molecular target: T3, PPARγ Gal-4 (Homo sapiens, UniProt P37231); assay: Gal4-PPARγ-LBD cell-based transactivation assay in HEK293T cells
# T3 sequence (P37231 238-503 limits assumed): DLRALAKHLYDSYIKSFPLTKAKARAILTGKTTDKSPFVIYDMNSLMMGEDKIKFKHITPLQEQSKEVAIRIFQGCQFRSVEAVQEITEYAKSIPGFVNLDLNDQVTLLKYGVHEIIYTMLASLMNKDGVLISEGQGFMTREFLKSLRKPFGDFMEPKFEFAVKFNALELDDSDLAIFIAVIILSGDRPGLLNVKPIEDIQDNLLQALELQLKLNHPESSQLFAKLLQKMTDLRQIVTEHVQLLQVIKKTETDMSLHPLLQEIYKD
# [2] = molecular target: T1, phosphorylation of PPARγ at S273 (pS273); assay: In vitro Cdk5 kinase assay, phosphorylation of PPARγ at S273; type: biochemical; details: vs DMSO only controls
# Procedure, shortened: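 1 μg immuno-purified WT PPARγ substrate pre-incubated with test compound for 30 min. Active Cdk5/p35 kinase then added in 25 mM Tris-HCl pH 7.5, 5 mM β-glycerophosphate, 2 mM DTT, 0.1 mM Na3VO4, 10 mM MgCl2 and 20 μM ATP, for 15 min at 30 °C. After SDS–PAGE, phospho-Ser in the K/R-S-P-K/R motif was detected with an anti-CDK-substrate antibody.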
# [3] = Plasma exposure following oral administration in mice; type: in vivo, C57BL/6 mice
# human PPARα (hPPARα) = molecular target: T4, human PPARα (hPPARα) (Homo sapiens, UniProt Q07869); assay: PPARα GAL-4 transactivation assay in HEK293T cells; type: cell-based
# T4 sequence (Q07869 239-466 limits assumed): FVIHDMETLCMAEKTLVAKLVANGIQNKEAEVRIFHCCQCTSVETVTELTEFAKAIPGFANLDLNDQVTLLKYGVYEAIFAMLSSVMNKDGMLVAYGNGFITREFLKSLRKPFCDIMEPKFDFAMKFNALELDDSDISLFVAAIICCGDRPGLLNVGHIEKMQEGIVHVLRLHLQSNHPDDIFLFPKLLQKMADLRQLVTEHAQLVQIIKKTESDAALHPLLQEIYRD
# hPPARδ = molecular target: T5, hPPARδ (Homo sapiens, UniProt Q03181); assay: hPPARδ-Gal4 transactivation assay; type: cell-based; details: Figure S1A
# T5 sequence (Q03181 1-441): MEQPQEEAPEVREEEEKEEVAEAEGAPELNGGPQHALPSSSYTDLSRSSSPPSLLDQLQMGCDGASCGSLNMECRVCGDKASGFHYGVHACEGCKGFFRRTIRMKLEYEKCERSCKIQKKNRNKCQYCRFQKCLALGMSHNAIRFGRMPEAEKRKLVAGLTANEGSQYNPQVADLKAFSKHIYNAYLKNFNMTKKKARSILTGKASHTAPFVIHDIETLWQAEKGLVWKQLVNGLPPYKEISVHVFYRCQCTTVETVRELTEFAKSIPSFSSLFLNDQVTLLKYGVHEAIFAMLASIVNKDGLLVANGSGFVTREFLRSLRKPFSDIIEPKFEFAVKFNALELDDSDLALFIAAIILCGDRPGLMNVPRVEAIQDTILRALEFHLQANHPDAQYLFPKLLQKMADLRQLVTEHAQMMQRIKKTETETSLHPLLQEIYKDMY
# PPARγ LBD = molecular target: T6, PPARγ LBD (human, UniProt P37231 231-505); assay: cross-linking
# T6 sequence (looked up): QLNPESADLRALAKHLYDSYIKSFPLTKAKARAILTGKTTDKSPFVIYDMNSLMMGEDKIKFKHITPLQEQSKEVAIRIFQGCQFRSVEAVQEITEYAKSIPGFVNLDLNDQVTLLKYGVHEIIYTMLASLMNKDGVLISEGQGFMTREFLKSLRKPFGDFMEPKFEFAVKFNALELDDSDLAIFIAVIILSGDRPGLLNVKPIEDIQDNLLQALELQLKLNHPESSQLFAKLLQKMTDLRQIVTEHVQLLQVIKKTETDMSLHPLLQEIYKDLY
molecule,measurement,setting,value
MRL24,inhibition of p273-PPARγ compared with Rosi,[1],"More potent than Rosi to inhibit p273 ([Choi et al., 2010])"
same,PPARγ interaction with coactivator NR box peptides p300 and SRC1–2,His-PPARγ,enhanced the association
same,PPARγ interaction with corepressor peptides NCOR1–3 and SMRT-2,His-PPARγ,facilitated dissociation
"CN(CCOc1ccc(CC2SC(=O)NC2=O)cc1)c1ccccn1 (centres unmarked) [Rosiglitazone, reference compound]",EC50,PPRE; read-out: EC50 PPRE,10 nM
same,RNA-seq differential gene expression,3T3-L1 cells,robust activation of a large gene set containing many known PPARγ target genes
"Cc1c(C)n(Cc2ccc(C(C)(C)C(=O)O)cc2)c2ccc(C(=O)N[C@@H](C)c3cccc(C4CC4)c3)cc12 [SR11023, (S)-2-(4-((5-((1-(3-cyclopropylphenyl)ethyl)carbamoyl)-2,3-dimethyl-1H-indol-1-yl)methyl)phenyl)-2-methylpropanoic acid]",EC50,"PPARγ Gal-4; EC50 PPARγ Gal-4, HEK293T",2760 nM
same,Max.Stim. PPARγ Gal-4,PPARγ Gal-4; HEK293T,10%
same,shift of the dose response curve for rosiglitazone in the GAL4-PPARG assay,PPARγ Gal-4; data not shown,significantly right-shift the dose response curve for rosiglitazone
same,EC50 PPRE,PPRE,No activity
same,% inhibition p273-PPARγ,"[2]; 20μM, 20 µM",77%
same,inhibition at 2 µM,"[2]; read-out: % inhibition p273-PPARγ, 2μM",25%
same,concentration at 2 h,"[3]; C57BL/6, mouse, plasma, po, 40 mg.kg−1",70 µM
same,EC50 PPARα GAL-4,human PPARα (hPPARα),No activity
same,"transcriptional agonism, hPPARα-Gal4 transactivation",human PPARα (hPPARα); Figure S1A,no transcriptional agonism
same,PPARγ interaction with coactivator NR box peptides p300 and SRC1–2,His-PPARγ,no enhanced interaction
same,PPARγ interaction with corepressor peptides NCOR1–3 and SMRT-2,His-PPARγ,increased
same,RNA-seq differential gene expression,3T3-L1 cells,very modest regulation of only a small subset of PPARγ controlled genes
same,"adipogenic activity (lipid formation, aP2 and cd36 expression)","3T3-L1 cells; differentiated 3T3-L1 cells, 1μM, six days",minimal adipogenic activity
same,"transcriptional agonism, hPPARδ-Gal4 transactivation",hPPARδ,no transcriptional agonism
"Cc1c(C)n(Cc2ccc(-c3ccccc3C(=O)O)cc2)c2ccc(C(=O)N[C@@H](C)c3ccc([N+](=O)[O-])cc3)cc12 [SR1664, reference compound]",EC50 PPRE,PPRE,No activity
same,plasma concentration,"[3]; C57BL/6 mice, oral, 40mg.kg−1, two hours after dosing",less than 1 μM
same,EC50,human PPARα (hPPARα); read-out: EC50 PPARα GAL-4,8600 nM
LTERHKILHRLLQEGSPSD [SRC1–2 NR box peptide],binding result,PPARγ LBD,binds

# — publication PMC6221991 (Structure (London, England : 1993), 2018)
